Data taken from PMC4013241 (Molecular cancer therapeutics, 2014).

How the values were obtained:
U87 cells = experiment: Flow cytometric cell cycle analysis; assay type: cell-based, human; conditions: 24 h
[1] = tested on: phosphorylated Akt, CREB, JNK pan, Erk, p38γ; experiment: Human phospho-MAPK array in U87 cells; assay type: cell-based; conditions: 6.3 μM, 1 h
In short: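 U87 cells on 10 cm plates were exposed to 6.3 μM test compound for 1 h, rinsed in cold PBS and lysed at 1 × 10^7 cells/ml, rocking 30 min at 4°C. 200 μg of supernatant protein was mixed with detection antibody cocktail for 1 h at room temperature. The mixture was applied to array membranes overnight at 4°C, then streptavidin-HRP for 30 min. Chemiluminescent spots were recorded on X-ray film.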

p-Akt = p-Akt in GBM39 cells; assay type: cell-based; conditions: Homo sapiens, GBM39, read-out: nadir p-Akt inhibition relative to the control

Structure (SMILES): CN1CCN(c2ccc(Nc3ncc4cc(C#N)c(=O)n(C5CCCC5)c4n3)cc2)CC1 [ON123300]
- increase in the percentage of cells in the G2/M phase vs control (U87 cells): ~2.5 fold
- percentage of cells in the G2/M phase (U87 cells; 6.3 μM ON123300 alone or with 13.3 μM GFN, control 10.4 ± 0.6%): 38.2 ± 01.4%
- p-Erk and p38γ levels [1]: increased
- phosphorylated Akt, CREB and JNK pan expression levels [1]: decreased
- inhibition at 4 µM (p-Akt): 55%
